What is called IC50 is the concentration that inhibits the measured activity by half. A lower IC50 goes with greater potency.

Experimental findings from ChEMBL document CHEMBL3588850, “Multivalent Amino Sugars to Recognize Different TAR RNA Conformations” (Medchemcomm, 2014) are described below.

The target in test [1] is Nucleic Acid. The experiment in a line: Binding affinity to wild type HIV1 TAR RNA at pH 6.8 by ethidium bromide displacement assay. The test is classed as nucleic-acid assay, Human immunodeficiency virus 1. The method in brief:
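TAR RNA (200 nM/strand) and EtBr (5 μM) in 100 mM KCl, 10 mM SC, 0.5 mM EDTA, pH 6.8, titrated with ligand aliquots (at most 4% v/v). Fluorescence excited at 545 nm and read at 610 nm. IC50 is the ligand concentration that displaces 50% of EtBr, taken from a sigmoidal fit of fraction displaced versus log ligand concentration.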

For test [2], the system named is Nucleic Acid. As to the kind of experiment: Binding affinity to wild type HIV1 TAR RNA assessed as association constant at pH 6.8 by ethidium bromide displacement assay based Scatchard analysis method. It is filed as nucleic-acid assay. The conditions noted are these: Human immunodeficiency virus 1. The method in brief: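 Ethidium bromide displacement: 5 μM EtBr with TAR RNA at 200 nM/strand (under 20% of EtBr bound) in 100 mM KCl, 10 mM SC, 0.5 mM EDTA, pH 6.8. Ligand added in concentrated aliquots, at most 4% v/v. Excitation 545 nm, emission 580–660 nm, intensity at 610 nm. Association constant obtained by Scatchard analysis of the titration data.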

The target in test [3] is Nucleic Acid. As to the kind of experiment: Binding affinity to HIV1 TAR RNA bulgeless tetraloop mutant at pH 6.8 by ethidium bromide displacement assay. The test is classed as nucleic-acid assay, Human immunodeficiency virus 1. The method in brief:
(§1)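 Synthetic 2′-ACE-protected TAR RNA, deprotected, heated 98 °C 5 min, then ice-cooled 15 min. TAR RNA at 200 nM/strand with ethidium bromide 5 μM in 100 mM KCl, 10 mM SC, 0.5 mM EDTA, pH 6.8. Ligand added stepwise, ≤4% v/v. Excitation 545 nm, emission 580–660 nm, intensity at 610 nm normalized. IC50 from sigmoidal fit of fraction EtBr displaced vs log ligand; association constants from Scatchard analysis.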

In test [4] the test system is Nucleic Acid. As to the kind of experiment: Binding affinity to HIV1 TAR RNA bulgeless tetraloop mutant assessed as association constant at pH 6.8 by ethidium bromide displacement assay based Scatchard analysis method. It is filed as nucleic-acid assay. The conditions noted are these: Human immunodeficiency virus 1. The method in brief: as §1
Test [5] concerns Nucleic Acid. As to the kind of experiment: Binding affinity to HIV1 TAR RNA bulgeless mutant assessed as association constant at pH 6.8 by ethidium bromide displacement assay based Scatchard analysis method. It is filed as nucleic-acid assay. The conditions noted are these: Human immunodeficiency virus 1. The method in brief:
as §1

Test [6] deals with Nucleic Acid. The experiment in a line: Induction of conformational changes in wild type HIV1 TAR RNA assessed as changes in 210 to 220 nm region using 1 molar equivalents of compound at pH 6.8 by CD spectroscopy. The test is classed as nucleic-acid assay. To be noted: Human immunodeficiency virus 1.
The subject of test [7] is Nucleic Acid. The experiment in a line: Induction of conformational changes in wild type HIV1 TAR RNA assessed as increase in intensity in 265 nm region using 1 molar equivalents of compound at pH 6.8 by CD spectroscopy. The test is classed as nucleic-acid assay. To be noted: Human immunodeficiency virus 1.
Test [8] has as its target Nucleic Acid. As to the kind of experiment: Binding affinity to HIV1 TAR RNA tetraloop mutant at pH 6.8 by ethidium bromide displacement assay. The test is classed as nucleic-acid assay, Human immunodeficiency virus 1. The method in brief: as §1
For test [9], the target named is Nucleic Acid. As to the kind of experiment: Binding affinity to HIV1 TAR RNA bulgeless mutant at pH 6.8 by ethidium bromide displacement assay. The test is classed as nucleic-acid assay, Human immunodeficiency virus 1. The method in brief:
as §1

Test [10] has as its target Nucleic Acid. As to the kind of experiment: Binding affinity to HIV1 TAR RNA U3 bulge mutant at pH 6.8 by ethidium bromide displacement assay. It is filed as nucleic-acid assay, Human immunodeficiency virus 1. The method in brief: as §1
The subject of test [11] is Nucleic Acid. As to the kind of experiment: Binding affinity to HIV1 TAR RNA tetraloop mutant assessed as association constant at pH 6.8 by ethidium bromide displacement assay based Scatchard analysis method. The test is classed as nucleic-acid assay. To be noted: Human immunodeficiency virus 1. The method in brief: as §1
Test [12] relates to Nucleic Acid. As to the kind of experiment: Binding affinity to HIV1 TAR RNA U3 bulge mutant at assessed as association constant at pH 6.8 by ethidium bromide displacement assay based Scatchard analysis method. The test is classed as nucleic-acid assay. The conditions noted are these: Human immunodeficiency virus 1. The method in brief:
as §1

Structures are written as SMILES. The source made the active and inactive calls. The calls are words filed in the database; no cut-off is given here.

On to `NC[C@@H]1O[C@H](O[C@H]2[C@@H](O)[C@H](O[C@@H]3[C@@H](O)[C@H](N)C[C@H](N)[C@H]3O[C@H]3O[C@H](CN)[C@@H](O)[C@H](O)[C@H]3N)O[C@@H]2Cn2cc(-c3ccc(-c4cn(C[C@H]5O[C@@H](O[C@@H]6[C@@H](O)[C@H](N)C[C@H](N)[C@H]6O[C@H]6O[C@H](CN)[C@@H](O)[C@H](O)[C@H]6N)[C@H](O)[C@@H]5O[C@H]5O[C@@H](CN)[C@@H](O)[C@H](O)[C@H]5N)nn4)cc3)nn2)[C@H](N)[C@@H](O)[C@@H]1O`, for which the IC50 on Nucleic Acid [1] was 150 nM. For the same molecule, the K with Nucleic Acid [2] turned out to be 1.5 ×10⁸ /M.
For the molecule `NC[C@@H]1O[C@H](O[C@H]2[C@@H](O)[C@H](O[C@@H]3[C@@H](O)[C@H](N)C[C@H](N)[C@H]3O[C@H]3O[C@H](CN)[C@@H](O)[C@H](O)[C@H]3N)O[C@@H]2Cn2cc(-c3cccc(-c4cn(C[C@H]5O[C@@H](O[C@@H]6[C@@H](O)[C@H](N)C[C@H](N)[C@H]6O[C@H]6O[C@H](CN)[C@@H](O)[C@H](O)[C@H]6N)[C@H](O)[C@@H]5O[C@H]5O[C@@H](CN)[C@@H](O)[C@H](O)[C@H]5N)nn4)c3)nn2)[C@H](N)[C@@H](O)[C@@H]1O`, the IC50 was found to be 142 nM on Nucleic Acid [3]; 110 nM on Nucleic Acid [1]; 180 nM at Nucleic Acid [8]; 130 nM on Nucleic Acid [9]; 244 nM on Nucleic Acid [10]. For the same molecule, the K with Nucleic Acid [4] worked out at 6.9 ×10⁷ /M; in the test with Nucleic Acid [5], 1 ×10⁸ /M; in the test on Nucleic Acid [2], 1.4 ×10⁸ /M; with Nucleic Acid [11], 1.3 ×10⁷ /M. In addition, the outcome in the test with Nucleic Acid [6] and in the test with Nucleic Acid [7] was Active.
Consider `NC[C@@H]1O[C@H](O[C@H]2[C@@H](O)[C@H](O[C@@H]3[C@@H](O)[C@H](N)C[C@H](N)[C@H]3O[C@H]3O[C@H](CN)[C@@H](O)[C@H](O)[C@H]3N)O[C@@H]2Cn2cc(COCCCCCCCCOCc3cn(C[C@H]4O[C@@H](O[C@@H]5[C@@H](O)[C@H](N)C[C@H](N)[C@H]5O[C@H]5O[C@H](CN)[C@@H](O)[C@H](O)[C@H]5N)[C@H](O)[C@@H]4O[C@H]4O[C@@H](CN)[C@@H](O)[C@H](O)[C@H]4N)nn3)nn2)[C@H](N)[C@@H](O)[C@@H]1O`, for which the IC50 turned out to be 106 nM on Nucleic Acid [3]; 156 nM on Nucleic Acid [1]; 188 nM at Nucleic Acid [8]; 108 nM at Nucleic Acid [9]; 234 nM at Nucleic Acid [10]. Besides, the K with Nucleic Acid [4] is 7.2 ×10⁷ /M; in the test with Nucleic Acid [12], 4.8 ×10⁶ /M; in the test on Nucleic Acid [5], 6.8 ×10⁷ /M; in the test on Nucleic Acid [2], 7.6 ×10⁶ /M; with Nucleic Acid [11] it was 1.4 ×10⁷ /M.
As for `C/C(CCc1cn(C[C@H]2O[C@@H](O[C@@H]3[C@@H](O)[C@H](N)C[C@H](N)[C@H]3O[C@H]3O[C@H](CN)[C@@H](O)[C@H](O)[C@H]3N)[C@H](O)[C@@H]2O[C@H]2O[C@@H](CN)[C@@H](O)[C@H](O)[C@H]2N)nn1)=C(/C)CCc1cn(C[C@H]2O[C@@H](O[C@@H]3[C@@H](O)[C@H](N)C[C@H](N)[C@H]3O[C@H]3O[C@H](CN)[C@@H](O)[C@H](O)[C@H]3N)[C@H](O)[C@@H]2O[C@H]2O[C@@H](CN)[C@@H](O)[C@H](O)[C@H]2N)nn1`, the IC50 at Nucleic Acid [3] was found to be 162 nM; at Nucleic Acid [1], 146 nM; on Nucleic Acid [8], 210 nM; on Nucleic Acid [9] it was 142 nM; at Nucleic Acid [10] it was 338 nM. Moreover, the K was found to be 2.8 ×10⁷ /M with Nucleic Acid [4]; 2.6 ×10⁶ /M with Nucleic Acid [12]; 3.6 ×10⁷ /M in the test with Nucleic Acid [5]; 1.1 ×10⁷ /M in the test on Nucleic Acid [2]; 3.5 ×10⁶ /M in the test on Nucleic Acid [11].
Regarding `NC[C@@H]1O[C@H](O[C@H]2[C@@H](O)[C@H](O[C@@H]3[C@@H](O)[C@H](N)C[C@H](N)[C@H]3O[C@H]3O[C@H](CN)[C@@H](O)[C@H](O)[C@H]3N)O[C@@H]2Cn2cc(CCCc3cn(C[C@H]4O[C@@H](O[C@@H]5[C@@H](O)[C@H](N)C[C@H](N)[C@H]5O[C@H]5O[C@H](CN)[C@@H](O)[C@H](O)[C@H]5N)[C@H](O)[C@@H]4O[C@H]4O[C@@H](CN)[C@@H](O)[C@H](O)[C@H]4N)nn3)nn2)[C@H](N)[C@@H](O)[C@@H]1O`, the IC50 amounted to 146 nM on Nucleic Acid [3]; 118 nM at Nucleic Acid [1]; 190 nM on Nucleic Acid [8]; 134 nM on Nucleic Acid [9]; 224 nM at Nucleic Acid [10]. The K is 7.5 ×10⁷ /M in the test on Nucleic Acid [4]; 6.9 ×10⁶ /M in the test on Nucleic Acid [12]; 8.9 ×10⁷ /M with Nucleic Acid [5]; 7.1 ×10⁷ /M with Nucleic Acid [2]; 1.4 ×10⁷ /M in the test on Nucleic Acid [11].
With `NC[C@@H]1O[C@H](O[C@H]2[C@@H](O)[C@H](O[C@@H]3[C@@H](O)[C@H](N)C[C@H](N)[C@H]3O[C@H]3O[C@H](CN)[C@@H](O)[C@H](O)[C@H]3N)O[C@@H]2Cn2cc(COCCCCCCCCCCCCOCc3cn(C[C@H]4O[C@@H](O[C@@H]5[C@@H](O)[C@H](N)C[C@H](N)[C@H]5O[C@H]5O[C@H](CN)[C@@H](O)[C@H](O)[C@H]5N)[C@H](O)[C@@H]4O[C@H]4O[C@@H](CN)[C@@H](O)[C@H](O)[C@H]4N)nn3)nn2)[C@H](N)[C@@H](O)[C@@H]1O`, the IC50 on Nucleic Acid [3] amounted to 158 nM; at Nucleic Acid [1], 144 nM; on Nucleic Acid [8], 300 nM; at Nucleic Acid [10], 326 nM. The K in the test with Nucleic Acid [4] is 2.7 ×10⁷ /M; in the test on Nucleic Acid [12], 1.5 ×10⁶ /M; in the test on Nucleic Acid [5] it was 4.4 ×10⁷ /M; in the test with Nucleic Acid [2], 2.5 ×10⁷ /M; with Nucleic Acid [11] it was 2 ×10⁶ /M.
On to `NC[C@@H]1O[C@H](O[C@H]2[C@@H](O)[C@H](O[C@@H]3[C@@H](O)[C@H](N)C[C@H](N)[C@H]3O[C@H]3O[C@H](CN)[C@@H](O)[C@H](O)[C@H]3N)O[C@@H]2Cn2cc(CCCCCCc3cn(C[C@H]4O[C@@H](O[C@@H]5[C@@H](O)[C@H](N)C[C@H](N)[C@H]5O[C@H]5O[C@H](CN)[C@@H](O)[C@H](O)[C@H]5N)[C@H](O)[C@@H]4O[C@H]4O[C@@H](CN)[C@@H](O)[C@H](O)[C@H]4N)nn3)nn2)[C@H](N)[C@@H](O)[C@@H]1O`, for which the IC50 came out at 150 nM on Nucleic Acid [3]; 126 nM at Nucleic Acid [1]; 214 nM at Nucleic Acid [8]; 146 nM on Nucleic Acid [9]; 256 nM at Nucleic Acid [10]. Further, the K with Nucleic Acid [4] was determined as 5.9 ×10⁷ /M; in the test with Nucleic Acid [12], 3.8 ×10⁶ /M; in the test with Nucleic Acid [5] it was 6.3 ×10⁷ /M; with Nucleic Acid [2], 6.6 ×10⁷ /M; with Nucleic Acid [11], 5 ×10⁶ /M.
As for `NC[C@@H]1O[C@H](O[C@H]2[C@@H](O)[C@H](O[C@@H]3[C@@H](O)[C@H](N)C[C@H](N)[C@H]3O[C@H]3O[C@H](CN)[C@@H](O)[C@H](O)[C@H]3N)O[C@@H]2Cn2cc(CCCCc3cn(C[C@H]4O[C@@H](O[C@@H]5[C@@H](O)[C@H](N)C[C@H](N)[C@H]5O[C@H]5O[C@H](CN)[C@@H](O)[C@H](O)[C@H]5N)[C@H](O)[C@@H]4O[C@H]4O[C@@H](CN)[C@@H](O)[C@H](O)[C@H]4N)nn3)nn2)[C@H](N)[C@@H](O)[C@@H]1O`, the IC50 at Nucleic Acid [3] stood at 216 nM; at Nucleic Acid [1] it was 144 nM; at Nucleic Acid [8] it was 278 nM; on Nucleic Acid [9] it was 160 nM; at Nucleic Acid [10] it was 278 nM. The K in the test on Nucleic Acid [4] was 1.2 ×10⁷ /M; in the test with Nucleic Acid [12], 2.1 ×10⁶ /M; in the test on Nucleic Acid [5] it was 2.2 ×10⁷ /M; in the test with Nucleic Acid [2] it was 2.6 ×10⁷ /M.
